The text below walks through data of PMC5269645 (Journal of the American Chemical Society, 2016).

Where two headings read alike, the source gives them in different places.

One may read the Kd as the concentration at which binding is half-saturated. One may read the IC50 as the midpoint of a concentration-inhibition curve.

Assay [1] addresses BxGH99. As to conditions: read-out: KD values, BxGH99; ITC; cited from earlier work.
Assay [2] concerns the target T1, BtGH99 (Bacteroides thetaiotaomicron, UniProt Q8A109).
T1 sequence (Q8A109 18-382): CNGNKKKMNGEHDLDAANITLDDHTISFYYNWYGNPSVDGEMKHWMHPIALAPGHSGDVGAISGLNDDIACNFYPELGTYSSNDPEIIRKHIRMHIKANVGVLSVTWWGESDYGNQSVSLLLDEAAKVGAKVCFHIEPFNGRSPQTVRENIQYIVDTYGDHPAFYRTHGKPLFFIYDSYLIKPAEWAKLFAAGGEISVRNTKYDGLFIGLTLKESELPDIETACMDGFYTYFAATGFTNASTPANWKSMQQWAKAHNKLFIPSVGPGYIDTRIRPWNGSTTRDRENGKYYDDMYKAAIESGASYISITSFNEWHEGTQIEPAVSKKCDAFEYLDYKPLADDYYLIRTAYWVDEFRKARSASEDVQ
The conditions noted are these: read-out: KD values, BtGH99; ITC; cited from earlier work.

A further assay deals with rat endomannosidase. As to conditions: read-out: IC50, rat endomannosidase; inhibition of cleavage of 14C-labeled GlcMan9GlcNAc; cited from earlier work.
In assay [3] the target is T2, BxGH99 (Bacteroides xylanisolvens, UniProt D6D1V7).
T2 sequence (D6D1V7 13-380): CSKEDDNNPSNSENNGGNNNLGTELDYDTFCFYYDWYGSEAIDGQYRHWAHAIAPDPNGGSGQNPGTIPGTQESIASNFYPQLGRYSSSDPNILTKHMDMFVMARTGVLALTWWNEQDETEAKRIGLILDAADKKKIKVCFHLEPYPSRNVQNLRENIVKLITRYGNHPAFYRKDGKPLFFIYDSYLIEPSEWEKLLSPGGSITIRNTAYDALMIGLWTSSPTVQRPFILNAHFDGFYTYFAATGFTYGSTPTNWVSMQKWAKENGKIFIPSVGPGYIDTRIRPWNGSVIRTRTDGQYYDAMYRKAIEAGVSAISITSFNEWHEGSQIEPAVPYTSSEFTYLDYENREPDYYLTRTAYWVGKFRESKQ
Put plainly: 2D NMR. Type of assay: binding. An outline of the steps:
(§1)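 1H–15N SOFAST-HMQC spectra of 15N-labeled enzyme (average 58 μM) recorded for 1 h at 298 K in 50 mM potassium phosphate pH 7.0, 50 mM KCl, 5% D2O. Active-site Arg Nε-Hε peak (R295, Bx numbering) served as reporter. Bound fraction from peak intensities at several protein/ligand ratios, fitted against free ligand for KD. Duplicate points; Monte Carlo error propagation (n = 10 000), standard deviation.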

The target in assay [4] is T1, BtGH99. The assay can be described thus: 2D NMR. The class given is binding. In short, it runs like this:
as §1

A further assay relates to various glycosidases. As to conditions: cited from earlier work.

In the case of `OC[C@H]1CNCC(O[C@H]2O[C@H](CO)[C@@H](O)[C@H](O)[C@@H]2O)[C@@H]1O` (stereo partly drawn) [compound 3, ManIFG], the Kd is 0.27 µM at BxGH99 [1] and 0.14 µM on BtGH99 [2].

For the compound `OC[C@H]1NC[C@@H](O)[C@@H](O[C@H]2O[C@H](CO)[C@@H](O)[C@H](O)[C@H]2O)[C@@H]1O` [compound 1, GlcDMJ], the 50% inhibitory concentration (IC50) at rat endomannosidase was 1.7 µM. Moreover, the Kd on BtGH99 [2] is 24 µM.

Regarding `OC[C@H]1O[C@H](O[C@@H]2C=CO[C@H](CO)[C@H]2O)[C@@H](O)[C@@H](O)[C@@H]1O` [compound 7, α-D-Mannopyranosyl-(1→3)-1,5-anhydro-2-deoxy-D-arabino-hex-1-enitol], the Kd amounted to 111 ± 11 µM at BxGH99 [3] and 15 ± 1.9 µM on BtGH99 [4].

Consider `OC[C@H]1OCC[C@@H](O[C@H]2O[C@H](CO)[C@@H](O)[C@H](O)[C@H]2O)[C@@H]1O` [compound 4, GlcddMan], for which the IC50 on rat endomannosidase was 3.8 µM.

As for `OC[C@H]1CNCC(O[C@H]2O[C@H](CO)[C@@H](O)[C@H](O)[C@H]2O)[C@@H]1O` (stereo partly drawn) [compound 2, GlcIFG], on BtGH99 [2], the Kd is 0.63 µM.

With `OC[C@H]1OCC[C@@H](O[C@H]2O[C@H](CO)[C@@H](O)[C@H](O)[C@@H]2O)[C@@H]1O` [compound 5, α-D-Mannopyranosyl-(1→3)-1,2-dideoxy-D-mannopyranose], the Kd was determined as 221 ± 11 µM on BxGH99 [3] and 53 ± 5 µM on BtGH99 [4]. Also, the “affinity relative to ManGlucal, fold worse, BxGH99” value on BxGH99 [3] (ratio of KD values) is on record as 8 fold.

Consider `OC[C@H]1CNC(O)[C@@H](O)[C@@H]1O` (stereo partly drawn) [noeuromycin], for which, in the assay on various glycosidases, the “times more tightly bound than isofagomine” value is recorded as 2–4000 times.
